Assay results: ChEMBL document CHEMBL4190389, “Synthesis and activity of di- or trisubstituted N-(phenoxyalkyl)- or N-{2-[2-(phenoxy)ethoxy]ethyl}piperazine derivatives on the central nervous system” (Bioorg Med Chem Lett, 2018)
Activity calls are given as the source filed them. The calls are words filed in the database; no cut-off is given here.

Key:
[1] = target: T1, Alpha-1A adrenergic receptor (Homo sapiens) (UniProt P35348); experiment: Displacement of [3H]prazosin from recombinant human alpha1 adrenoceptor expressed in CHO cell membranes at 10^-5 M after 30 mins by liquid scintillation counting method
T1 sequence (whole entry): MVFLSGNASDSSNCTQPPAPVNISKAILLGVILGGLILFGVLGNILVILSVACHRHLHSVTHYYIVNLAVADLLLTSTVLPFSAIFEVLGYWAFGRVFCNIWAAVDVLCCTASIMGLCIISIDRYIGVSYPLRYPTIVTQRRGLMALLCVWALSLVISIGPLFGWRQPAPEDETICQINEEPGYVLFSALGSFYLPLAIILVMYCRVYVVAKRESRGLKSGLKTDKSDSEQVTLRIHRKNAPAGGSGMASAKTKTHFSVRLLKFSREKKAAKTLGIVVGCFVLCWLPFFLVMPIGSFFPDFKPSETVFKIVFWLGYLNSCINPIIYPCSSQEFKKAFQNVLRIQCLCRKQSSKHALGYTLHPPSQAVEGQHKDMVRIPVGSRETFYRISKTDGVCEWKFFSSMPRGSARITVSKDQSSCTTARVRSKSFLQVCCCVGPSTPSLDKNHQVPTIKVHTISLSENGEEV

[2] = target: T2, 5-hydroxytryptamine receptor 7 (Homo sapiens, UniProt P34969); experiment: biochemical; assay type: cell-based, CHO
T2 sequence (P34969 whole entry): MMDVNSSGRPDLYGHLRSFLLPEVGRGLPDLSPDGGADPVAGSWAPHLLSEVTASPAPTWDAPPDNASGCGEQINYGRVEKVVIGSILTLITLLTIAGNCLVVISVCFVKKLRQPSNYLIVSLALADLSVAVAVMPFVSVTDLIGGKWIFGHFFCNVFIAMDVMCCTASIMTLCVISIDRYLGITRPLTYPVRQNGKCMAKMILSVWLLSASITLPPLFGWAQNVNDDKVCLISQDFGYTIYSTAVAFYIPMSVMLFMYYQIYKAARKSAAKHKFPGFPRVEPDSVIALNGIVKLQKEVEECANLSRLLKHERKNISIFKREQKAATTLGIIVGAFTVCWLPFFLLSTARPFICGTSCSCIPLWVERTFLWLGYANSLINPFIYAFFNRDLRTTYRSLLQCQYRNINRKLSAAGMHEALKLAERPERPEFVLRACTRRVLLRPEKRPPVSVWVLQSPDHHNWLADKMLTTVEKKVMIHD

[3] = Protection index, ratio of TD50 for motor impairment in ip dosed Swiss albino CD-1 mouse to ED50 for protection against 50 Hz current-induced seizures in ip dosed Swiss albino CD-1 mouse; assay type: toxicity, organism-based, Swiss CD-1; settings: in vivo, read-out: Ratio TD50/ED50
[4] = Neurotoxicity in ip dosed Albino Swiss CD-1 mouse assessed as minimum dose required to induce motor impairment treated 30 mins prior to test by rotarod test; assay type: toxicity, organism-based; settings: in vivo
Mus musculus [5] = experiment: Toxicity in Albino Swiss CD-1 mouse assessed as death at 30 to 100 mg/kg, ip; assay type: organism-based; settings: in vivo
Outline: (§1)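 Deaths counted in mice during maximal electroshock (MES) seizure testing after i.p. dosing, 6 mice per dose (3 or 1 at some top doses); recorded as number dead/number tested alongside protection and rotarod motor impairment (10 rpm); untreated control group included.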

Mus musculus [6] = experiment: Antiallodynic activity in STZ-induced Albino Swiss CD-1 mouse allodynia model assessed as increase in paw withdrawal latency time at 30 mg/kg, ip measured after 60 mins by Von Frey test; assay type: functional, organism-based
Mus musculus [7] = experiment: Antiallodynic activity in oxaliplatin-induced Albino Swiss CD-1 mouse allodynia model assessed as effect on hind paw licking at 30 mg/kg, ip measured after 60 mins by cold plate test; assay type: functional, organism-based
[8] = target: T3, 5-hydroxytryptamine receptor 1A (Homo sapiens) (UniProt P08908); experiment: Displacement of [3H]8-OH-DPAT from recombinant human 5-HT1A receptor expressed in HEK293 cell membranes at 10^-5 M after 60 mins by liquid scintillation counting method
T3 sequence (whole entry): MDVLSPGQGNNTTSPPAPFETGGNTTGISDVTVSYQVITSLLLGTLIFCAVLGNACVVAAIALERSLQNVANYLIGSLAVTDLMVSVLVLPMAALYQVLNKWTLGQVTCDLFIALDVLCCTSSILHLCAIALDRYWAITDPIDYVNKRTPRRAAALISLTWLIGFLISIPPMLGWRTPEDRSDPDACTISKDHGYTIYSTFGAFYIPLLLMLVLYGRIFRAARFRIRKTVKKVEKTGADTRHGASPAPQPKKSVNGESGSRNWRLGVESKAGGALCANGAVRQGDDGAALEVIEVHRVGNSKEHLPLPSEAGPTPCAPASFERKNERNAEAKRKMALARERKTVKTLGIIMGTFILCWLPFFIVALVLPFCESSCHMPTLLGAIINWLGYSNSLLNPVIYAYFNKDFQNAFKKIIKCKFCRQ

Mus musculus [9] = experiment: Anticonvulsant activity in Albino Swiss CD-1 mouse assessed as protection against 50 Hz current-induced seizure at 100 mg/kg, ip; assay type: functional, organism-based
Mus musculus [10] = experiment: Toxicity in Albino Swiss CD-1 mouse assessed as effect on locomotory activity at 5 to 10 mg/kg, ip administered for 30 mins prior to test measured for 1 min; assay type: organism-based; settings: in vivo
Outline: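 Mice dosed i.p. 30 min before test; vehicle groups received 0.9% NaCl. Spontaneous locomotion scored as number of crossings during a 1-min session. Each dose compared with its own vehicle group by Student t-test; mean ± SEM, n = 8–10 mice per group.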

D(2) dopamine receptor [11] = target: T4, D(2) dopamine receptor (Homo sapiens, UniProt P14416); experiment: Displacement of [3H]methylspiperonee from recombinant human D2 receptor expressed in HEK293 cell membranes at 10^-5 M after 60 mins by liquid scintillation counting method
T4 sequence (P14416 whole entry): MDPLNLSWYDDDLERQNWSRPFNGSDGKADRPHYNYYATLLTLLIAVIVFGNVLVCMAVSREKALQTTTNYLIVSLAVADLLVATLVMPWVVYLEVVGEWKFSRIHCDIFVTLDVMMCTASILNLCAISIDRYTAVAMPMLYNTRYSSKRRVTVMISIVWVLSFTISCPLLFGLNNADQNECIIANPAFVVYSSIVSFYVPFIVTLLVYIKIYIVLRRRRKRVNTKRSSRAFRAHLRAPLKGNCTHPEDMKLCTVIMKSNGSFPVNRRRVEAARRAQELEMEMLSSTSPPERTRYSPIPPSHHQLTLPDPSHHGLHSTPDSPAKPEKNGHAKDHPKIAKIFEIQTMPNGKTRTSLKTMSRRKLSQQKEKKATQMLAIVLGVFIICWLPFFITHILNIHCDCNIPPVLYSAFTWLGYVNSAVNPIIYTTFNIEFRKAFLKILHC

Mus musculus [12] = experiment: Anticonvulsant activity in ip dosed Albino Swiss CD-1 mouse assessed as dose required to protect against 50 Hz current-induced seizure; assay type: functional; settings: Swiss CD-1, ip
Mus musculus [13] = experiment: Antidepressant-like activity in Albino Swiss CD-1 mouse assessed as immobility time at 20 mg/kg, ip administered 30 mins prior to test measured for last 4 mins of 6 mins observation by forced swim test (reference value: 153.9 to 201.9 secs); assay type: functional
[14] = target: 5-hydroxytryptamine receptor 2A (Homo sapiens, UniProt P28223); experiment: biochemical; assay type: cell-based, HEK293;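 further: radioligand displacement of [3H]ketanserin binding at human 5-HT2A receptor in membranes from HEK293 cells, 60 min incubation, read by liquid scintillation counting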
5-hydroxytryptamine receptor 2A, sequence (P28223 whole entry): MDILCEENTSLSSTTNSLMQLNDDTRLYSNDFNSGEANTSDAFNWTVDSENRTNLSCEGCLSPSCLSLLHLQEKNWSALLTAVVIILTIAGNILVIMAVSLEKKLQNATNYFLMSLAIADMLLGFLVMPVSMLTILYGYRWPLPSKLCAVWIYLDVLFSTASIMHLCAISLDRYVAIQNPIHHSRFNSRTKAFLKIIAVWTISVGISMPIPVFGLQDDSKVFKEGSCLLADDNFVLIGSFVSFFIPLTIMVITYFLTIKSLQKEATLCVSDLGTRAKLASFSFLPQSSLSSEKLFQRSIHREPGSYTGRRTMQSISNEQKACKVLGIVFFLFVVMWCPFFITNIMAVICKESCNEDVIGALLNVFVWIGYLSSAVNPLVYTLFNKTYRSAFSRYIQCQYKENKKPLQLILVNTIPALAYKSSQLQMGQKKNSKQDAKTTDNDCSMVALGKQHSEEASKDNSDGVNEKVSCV

Mus musculus [15] = experiment: Anxiolytic-like activity in Albino Swiss CD-1 mouse assessed as increase in number of punished crossings at 5 to 10 mg/kg, ip administered for 30 mins prior to test measured for 1 min by four-plate test; assay type: functional, organism-based
Outline: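 Four-plate test in mice, i.p., 30 min before test; vehicle 0.9% NaCl; doses 1.25–10 mg/kg; number of punished crossings counted; mean ± SEM, n = 8–10 mice per group; ANOVA F statistics.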

Mus musculus [16] = experiment: Antidepressant-like activity in Albino Swiss CD-1 mouse assessed as immobility time at 5 mg/kg, ip administered 30 mins prior to test measured for last 4 mins of 6 mins observation by forced swim test (reference value: 153.9 to 201.9 secs); assay type: functional
Mus musculus [17] = experiment: Antiallodynic activity in oxaliplatin-induced Albino Swiss CD-1 mouse allodynia model assessed as effect on decrease in abnormal movement at 30 mg/kg, ip measured after 60 mins by cold plate test; assay type: functional, organism-based
[18] = target: 5-hydroxytryptamine receptor 6 (Homo sapiens, UniProt P50406); experiment: Displacement of [3H]LSD from recombinant human 5-HT6 receptor expressed in CHO cells cell membranes after 60 mins by liquid scintillation counting method
5-hydroxytryptamine receptor 6, sequence (P50406 whole entry): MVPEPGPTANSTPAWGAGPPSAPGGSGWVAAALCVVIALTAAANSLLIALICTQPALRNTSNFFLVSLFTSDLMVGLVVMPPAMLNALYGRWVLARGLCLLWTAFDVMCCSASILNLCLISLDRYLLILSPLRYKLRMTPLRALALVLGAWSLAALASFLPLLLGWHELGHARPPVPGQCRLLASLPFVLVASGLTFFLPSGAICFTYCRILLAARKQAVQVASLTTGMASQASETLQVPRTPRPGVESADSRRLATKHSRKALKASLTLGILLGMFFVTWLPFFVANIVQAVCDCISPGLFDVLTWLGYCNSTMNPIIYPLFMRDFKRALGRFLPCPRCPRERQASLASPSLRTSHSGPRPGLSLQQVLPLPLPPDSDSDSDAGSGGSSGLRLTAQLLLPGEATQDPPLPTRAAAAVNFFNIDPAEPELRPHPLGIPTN

Mus musculus [19] = experiment: Antinociceptive activity in STZ-induced Albino Swiss CD-1 mouse model of thermal-induced nociception assessed as increase in latency to respond with hind paw lick or jumping at 30 mg/kg, ip measured after 60 mins by hot plate test; assay type: functional, organism-based
Mus musculus [20] = experiment: Antidepressant-like activity in Albino Swiss CD-1 mouse assessed as immobility time at 10 mg/kg, ip administered 30 mins prior to test measured for last 4 mins of 6 mins observation by forced swim test (reference value: 153.9 to 201.9 secs); assay type: functional
Mus musculus [21] = experiment: Antiallodynic activity in oxaliplatin-induced Albino Swiss CD-1 mouse allodynia model assessed as effect on jumping at 30 mg/kg, ip measured after 60 mins by cold plate test; assay type: functional, organism-based
Mus musculus [22] = experiment: Antiallodynic activity in oxaliplatin-induced Albino Swiss CD-1 mouse allodynia model assessed as effect on shaking at 30 mg/kg, ip measured after 60 mins by cold plate test; assay type: functional, organism-based
D(2) dopamine receptor [23] = target: T4, D(2) dopamine receptor; experiment: Agonist activity at human D2 receptor expressed in CHO-K1 cells co-expressing Galphaqi5 assessed as increase apomorphine-induced calcium mobilization measured for 30 secs by aequorin-derived luminescence assay relative to apomorphine; assay type: functional, cell-based
[24] = target: T3, 5-hydroxytryptamine receptor 1A (Homo sapiens); experiment: (§2) Antagonist activity at human 5-HT1A receptor expressed in CHO-K1 cells co-expressing Galpha16 assessed as decrease in serotonin calcium mobilization preincubated for 25 mins followed by serotonin challenge measured for 30 secs by aequorin-derived luminescence assay; assay type: functional, cell-based
[25] = target: T5, 5-hydroxytryptamine receptor 1A (Homo sapiens, UniProt P08908); experiment: as §2; assay type: functional, cell-based
T5 sequence (P08908 whole entry): T3 sequence (whole entry)

[26] = target: T2, 5-hydroxytryptamine receptor 7; experiment: Antagonist activity at human 5-HT7 receptor expressed in CHO-K1 cells assessed as decrease in serotonin-induced cAMP level after 1 hr by TR-FRET assay relative to control; assay type: functional, cell-based
[27] = target: T6, Alpha-1A adrenergic receptor (Homo sapiens, UniProt P35348); experiment: Displacement of [3H]prazosin from recombinant human alpha1 adrenoceptor expressed in CHO cell membranes after 30 mins by liquid scintillation counting method
T6 sequence (P35348 whole entry): T1 sequence (whole entry)

[28] = target: T3, 5-hydroxytryptamine receptor 1A (Homo sapiens); experiment: Agonist activity at human 5-HT1A receptor expressed in CHO-K1 cells co-expressing Galpha16 assessed as increase in calcium mobilization measured for 30 secs by aequorin-derived luminescence assay relative to serotonin; assay type: functional, cell-based
[29] = target: T5, 5-hydroxytryptamine receptor 1A; experiment: Displacement of [3H]8-OH-DPAT from recombinant human 5-HT1A receptor expressed in HEK293 cell membranes after 60 mins by liquid scintillation counting method
[30] = target: T2, 5-hydroxytryptamine receptor 7; experiment: Antagonist activity at human 5-HT7 receptor expressed in CHO-K1 cells assessed as decrease in serotonin-induced cAMP level after 1 hr by TR-FRET assay; assay type: functional, cell-based
[31] = target: T3, 5-hydroxytryptamine receptor 1A (Homo sapiens); experiment: Antagonist activity at human 5-HT1A receptor expressed in CHO-K1 cells co-expressing Galpha16 assessed as decrease in serotonin-induced calcium mobilization preincubated for 25 mins followed by serotonin challenge measured for 30 secs by aequorin-derived luminescence assay relative to control; assay type: functional, cell-based
D(2) dopamine receptor [32] = target: T4, D(2) dopamine receptor; experiment: Antagonist activity at human D2 receptor expressed in CHO-K1 cells co-expressing Galphaqi5 assessed as decrease in apomorphine-induced calcium mobilization preincubated for 30 mins followed by apomorphine challenge measured for 30 secs by aequorin-derived luminescence assay; assay type: functional, cell-based
[33] = target: T2, 5-hydroxytryptamine receptor 7; experiment: Agonist activity at human 5-HT7 receptor expressed in CHO-K1 cells assessed as increase in serotonin-induced cAMP level after 1 hr by TR-FRET assay relative to serotonin; assay type: functional, cell-based
Mus musculus [34] = experiment: Toxicity in Albino Swiss CD-1 mouse assessed as death at 30 mg/kg, ip; assay type: organism-based; settings: in vivo; outline: as §1
D(2) dopamine receptor [35] = target: T4, D(2) dopamine receptor; experiment: Displacement of [3H]methylspiperonee from recombinant human D2 receptor expressed in HEK293 cells cell membranes after 60 mins by liquid scintillation counting method

Compound: Cc1cc(C)c(C)c(OCCOCCN2CCN(CCO)CC2)c1.Cl.Cl
- inhibition [1]: inactive
- Ki [2]: 3140 nM
- selectivity ratio [3]: 3.07
- TD50 at 0.5 h [4]: 74.9 mg/kg
- Activity (Mus musculus [5]): Non-Toxic
- Activity (Mus musculus [6]): Active
- Activity (Mus musculus [7]): inactive
- inhibition [8]: inactive
- Activity (Mus musculus [9]): Active
- Activity (Mus musculus [10]): Non-Toxic
- inhibition (D(2) dopamine receptor [11]): inactive
- ED50 (Mus musculus [12]): 24.4 mg/kg
- Time (Mus musculus [13]): 176.4 s
- Ki [14]: > 5000 nM
- Activity (Mus musculus [15]): inactive
- Time (Mus musculus [16]): 171.8 s
- Activity (Mus musculus [17]): inactive
- Ki [18]: > 5000 nM
- Activity (Mus musculus [19]): inactive
- Time (Mus musculus [20]): 184.9 s
- Activity (Mus musculus [21]): inactive
- Activity (Mus musculus [22]): inactive

Compound: COc1ccccc1N1CCN(CCCOc2ccc(C)cc2C)CC1.Cl
- Emax (D(2) dopamine receptor [23]): 2%
- Ki [2]: 15 nM
- Kb [24]: 1.8 nM
- IC50 [25]: 7.19 nM
- Emax [26]: 5%
- Activity (Mus musculus [10]): Non-Toxic
- Ki [27]: 11 nM
- Emax [28]: 5%
- Ki [29]: 2 nM
- IC50 [30]: 1050 nM
- Kb [30]: 448 nM
- Time (Mus musculus [13]): 197.3 s
- Emax [31]: 2%
- Ki [14]: 527 nM
- Activity (Mus musculus [15]): inactive
- IC50 (D(2) dopamine receptor [32]): 17.7 nM
- Kb (D(2) dopamine receptor [32]): 5.29 nM
- Time (Mus musculus [16]): 182.6 s
- Emax [33]: 0%
- Activity (Mus musculus [34]): Non-Toxic
- Ki [18]: > 5000 nM
- Ki (D(2) dopamine receptor [35]): 97 nM
- Time (Mus musculus [20]): 198.1 s
